Measured values: ChEMBL document CHEMBL5120755, “A new strategy for hit generation: Novel in cellulo active inhibitors of CYP121A1 from Mycobacterium tuberculosis via a combined X-ray crystallographic and phenotypic screening approach (XP screen)” (Eur J Med Chem, 2022)

How the values were obtained:
[1] = Inhibition of Mycobacterium tuberculosis CYP121A1 mediated cYY conversion to mycocyclosin assessed as fold change in cYY level at 100 uM incubated for 2 hrs in the presence of NADPH by LC-MS activity assay relative to clotrimazole; format: ADME; conditions: recombinant enzyme
[2] = Binding affinity to Mycobacterium tuberculosis CYP121A1 expressed in Escherichia coli HMS174 (DE3) assessed as thermal stability by measuring increase in melting temperature at 1mM by SYPRO orange dye based differential scanning fluorimetry assay; conditions: 1000 µM
Procedure, shortened: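 Protein at 5 μM in 100 mM potassium phosphate pH 6.9 with 2.5× Sypro Orange. Ligand 1 mM final, 4% DMSO-d6. Scanned 25–95 °C in 0.5 °C steps of 30 s. Positive Tm shifts repeated in triplicate and averaged over four runs.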

[3] = Binding affinity to Mycobacterium tuberculosis CYP121A1 expressed in Escherichia coli HMS174 (DE3) assessed as dissociation constant by isothermal titration calorimetry; format: ADME
Procedure, shortened: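 Untagged His-purified CYP121A1 at 50 μM in 50 mM Tris-HCl, 1 mM EDTA, pH 7.2, with 10% DMSO-d6. Ligand at 0.5 or 2.5 mM final. One 0.2 μL injection discarded, then 19 injections of 2 μL at 120 s intervals, 25 °C. Ligand-into-buffer heats subtracted. One-site fit, N fixed at 1 for weak binders or left free.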

[4] = Inhibition of cYY binding to Mycobacterium tuberculosis CYP121A1 expressed in Escherichia coli HMS174 (DE3) assessed as dissociation constant of cYY preincubated with compound followed by substrate addition by competitive UV-visible spectroscopic analysis; format: ADME
Procedure, shortened: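 CYP121A1 at 5 μM. […] UV-vis difference spectra processed as for direct titrations and fitted to the Hill equation for Kd.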

[5] = test system: Mycobacterium tuberculosis; experiment: Antimycobacterial activity against Mycobacterium tuberculosis H37Rv assessed as inhibition of bacterial growth in presence of middlebrook 7H9/ADC/tyloxapol/glycerol medium measured for 1 week by resazurin based colorimetric assay; format: functional; conditions: 168 h, time 1 weeks
Procedure, shortened: (§1)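 Mtb H37Rv grown in 7H9 with 10% ADC, 0.05% tyloxapol, 0.02% glycerol to OD600 ~1, then pre-adapted 8 days at 37 °C in the test medium (c7H9, 7H9-Low BSA or MMM-Ch). DMSO stocks serially diluted, 400 to 0.78 μM, about 10^5 CFU per well. Incubated at 37 °C for 1 week (c7H9, Low BSA) or 2 weeks (MMM-Ch). 0.02% resazurin added for 1 day more. MIC90 read visually as lowest concentration with no colour change.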

[6] = test system: Mycobacterium tuberculosis; experiment: Antimycobacterial activity against Mycobacterium tuberculosis H37Rv assessed as inhibition of bacterial growth in presence of middlebrook 7H9/BSAADN//tyloxapol/glycerol medium measured for 1 week by resazurin based colorimetric assay; format: functional; conditions: 168 h, time 1 weeks; procedure, shortened: as §1
[7] = test system: Mycobacterium tuberculosis; experiment: Antimycobacterial activity against Mycobacterium tuberculosis H37Rv assessed as inhibition of bacterial growth in presence of Mycobacterial minimal medium with cholesterol measured for 2 weeks by resazurin based colorimetric assay; format: functional; conditions: 336 h; procedure, shortened: as §1

Row | Structure (SMILES) | fold change (FC) [1] | further results
1 | c1ccc2c(CCc3ccncc3)c[nH]c2c1 | 1.1 | 
2 | c1ccc2c(CCc3ccncn3)c[nH]c2c1 | 1.8 | deltaTm [2]: 3.5 °C
3 | Nc1[nH]nc(-c2ccc(O)cc2)c1-c1ccc(O)cc1 |  | Kd [3]: 20 µM; deltaTm [2]: 1 °C
4 | c1ccc2c(c1)OCCN2c1nccc(CCc2c[nH]c3ccccc23)n1 | 0.1 | Kd [4]: 17.5 µM
5 | Clc1ccc2[nH]cc(CCc3ccncc3)c2c1 | 2.3 | 
6 | c1ccc2c(CCc3nc4c(c(N5CCOCC5)n3)CNC4)c[nH]c2c1 | 4.1 | deltaTm [2]: 3.5 °C
7 | N[C@H](Cc1c[nH]c2ccccc12)c1nc(-c2ccccc2)cs1 |  | MIC90 [5]: 40 µM; MIC90 [6]: 40 µM; MIC90 [7]: 40 µM
8 | c1ccc2c(CCc3nc4c(c(N5CCOCC5)n3)CCNC4)c[nH]c2c1 | 1.3 | deltaTm [2]: 1 °C
9 | Cn1cc(CCc2ccnc(N3CCOCC3)n2)c2ccccc21 | 2.1 | 
10 | Brc1ccc2c(c1)N(c1nccc(CCc3c[nH]c4ccccc34)n1)CCO2 | 0.3 | 
11 | Oc1ccc2[nH]cc(CCc3ccnc(N4CCOCC4)n3)c2c1 | 3.5 | deltaTm [2]: 0.5 °C
12 | N[C@H](Cc1c[nH]c2ccccc12)c1nc(-c2ccccn2)cs1 |  | MIC90 [5]: 40 µM; MIC90 [6]: 40 µM; MIC90 [7]: 40 µM
13 | Fc1ccc2[nH]cc(CCc3ccnc(N4CCOCC4)n3)c2c1 | 10.6 | 
14 | FC(F)(F)Oc1ccc2[nH]cc(CCc3ccnc(N4CCOCC4)n3)c2c1 | 1.1 | 
15 | c1ccc2c(CCc3nc4c(c(N5CC6CCC(C5)O6)n3)CNC4)c[nH]c2c1 |  | deltaTm [2]: 2.4 °C
16 | COC1CN(c2nccc(CCc3c[nH]c4ccccc34)n2)C1 | 1.2 | 
17 | c1ccc2c(CCc3ccnc(N4CCCOCC4)n3)c[nH]c2c1 | 4.7 | 
18 | N[C@H](Cc1c[nH]c2ccccc12)c1nc(-c2ccc(OC(F)(F)F)cc2)cs1 |  | MIC90 [5]: 40 µM; MIC90 [6]: 40 µM; MIC90 [7]: 40 µM
19 | c1ccc2c(CCc3ccnc(N4CCOCC4)n3)c[nH]c2c1 | 4.7 | Kd [4]: 25.2 µM
20 | Ic1ccc2[nH]cc(CCc3ccncc3)c2c1 | 1.9 | 
21 | COc1ccc2[nH]cc(CCc3ccncc3)c2c1 | 1 | 
22 | Fc1ccc2[nH]cc(CCc3ccncc3)c2c1 | 3.5 | 
23 | FC(F)(F)Oc1ccc2[nH]cc(CCc3ccncc3)c2c1 | 1.2 | 
24 | COC1CN(c2nccc(CCc3c[nH]c4ccc(Br)cc34)n2)C1 | 1.8 | 
25 | Brc1ccc2[nH]cc(CCc3ccncc3)c2c1 | 1.3 | 
26 | Brc1ccc2[nH]cc(CCc3ccnc(N4CCOCC4)n3)c2c1 | 3.8 | 
